Results reported in ChEMBL document CHEMBL1142242, “Indanylacetic acid derivatives carrying 4-thiazolyl-phenoxy tail groups, a new class of potent PPAR alpha/gamma/delta pan agonists: synthesis, structure-activity relationship, and in vivo efficacy” (J Med Chem, 2007).
Active and inactive are the calls of the source. No cut-off for these calls is given here.

Experiments:
Mus musculus [1] = assay: Reduction of plasma triglyceride level in male human apoA1 transgenic mouse at 10 mg/kg; format: functional, organism-based; design: dose 10 mg/kg
Method in brief: (§1)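 hApoA1 transgenic mice, 6 weeks old at purchase, grouped by equal baseline plasma triglyceride; oral dosing once daily for 7 days in 0.5% methylcellulose in water; bled ~24 h after last dose; plasma triglyceride and HDLc by autoanalyzer; mean ± SEM, 6-8 mice.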

Mus musculus [2] = assay: Increase of plasma HDLc level in male human apoA1 transgenic mouse at 10 mg/kg; format: functional, organism-based; design: dose 10 mg/kg; method in brief: as §1
Mus musculus [3] = assay: Increase of plasma HDLc level in female human apoA1 transgenic mouse at 10 mg/kg; format: functional, organism-based; design: dose 10 mg/kg; method in brief: as §1
Rattus norvegicus [4] = assay: Reduction of FFA level in ZDF rat at 1 mg/kg, po after 21 days; format: functional, organism-based; design: dose 1 mg/kg
Method in brief: (§2)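 Male ZDF rats, on chow 4-8 weeks to confirm hyperglycemia, grouped by equal baseline blood glucose; oral dosing once daily for 21 days in 0.5% methylcellulose in water; bled ~24 h after last dose; plasma FFA measured.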

Rattus norvegicus [5] = assay: Reduction of FFA level in ZDF rat at 3 mg/kg, po after 21 days; format: functional, organism-based; design: dose 3 mg/kg; method in brief: as §2
Syrian golden hamster [6] = assay: Reduction of VLDL level in fat fed hyperlipidemic Golden Syrian hamster at 10 mg/kg, po after 14 days; format: functional, organism-based; design: dose 10 mg/kg; conditions: Mesocricetus auratus
Method in brief: (§3)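 Male Syrian Golden hamsters (≤7 weeks, 120-150 g) on high fat diet plus 10% fructose drinking water; bled day 10, then dosed orally once daily by weight for 14 days; necropsy day 24; EDTA plasma lipoproteins resolved by FPLC; mean ± SEM, 10 hamsters.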

Syrian golden hamster [7] = assay: Reduction of LDL level in fat fed hyperlipidemic Golden Syrian hamster at 10 mg/kg, po after 14 days; format: functional, organism-based; design: dose 10 mg/kg; conditions: Mesocricetus auratus; method in brief: as §3
Syrian golden hamster [8] = assay: Increase of HDL/LDL ratio in fat fed hyperlipidemic Golden Syrian hamster at 10 mg/kg, po after 14 days; format: functional, organism-based; design: dose 10 mg/kg; conditions: Mesocricetus auratus; method in brief: as §3
Mus musculus [9] = assay: Reduction of blood glucose level in orally dosed db/db mouse at 1 mg/kg after 8 days; format: functional, organism-based; design: dose 1 mg/kg
Method in brief: (§4)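 Female db/db mice, on chow 3-4 weeks to confirm hyperglycemia, grouped by equal baseline blood glucose; oral dosing once daily in 0.5% methylcellulose in water; blood glucose by analyzer ~24 h after last dose; percent change vs vehicle = ((Tf/Ti)/(Vf/Vi) − 1) × 100.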

Mus musculus [10] = assay: Reduction of blood glucose level in orally dosed db/db mouse at 3 mg/kg after 8 days; format: functional, organism-based; design: dose 3 mg/kg; method in brief: as §4
Mus musculus [11] = assay: Reduction of blood glucose level in orally dosed db/db mouse at 10 mg/kg after 8 days; format: functional, organism-based; design: dose 10 mg/kg; method in brief: as §4
Estrogen receptor = Estrogen receptor (Mus musculus, UniProt O08537+P19785); assay: Displacement of [3H]O-estradiol from ER in Swiss mouse uteri; format: protein assay
[12] = molecular target: T1, Peroxisome proliferator-activated receptor alpha (Homo sapiens) (UniProt Q07869); assay: Agonist activity at human PPAR alpha expressed in CV1 cells by GAL4 transactivation assay; format: functional, cell-based; conditions: CV-1
T1 sequence (whole entry): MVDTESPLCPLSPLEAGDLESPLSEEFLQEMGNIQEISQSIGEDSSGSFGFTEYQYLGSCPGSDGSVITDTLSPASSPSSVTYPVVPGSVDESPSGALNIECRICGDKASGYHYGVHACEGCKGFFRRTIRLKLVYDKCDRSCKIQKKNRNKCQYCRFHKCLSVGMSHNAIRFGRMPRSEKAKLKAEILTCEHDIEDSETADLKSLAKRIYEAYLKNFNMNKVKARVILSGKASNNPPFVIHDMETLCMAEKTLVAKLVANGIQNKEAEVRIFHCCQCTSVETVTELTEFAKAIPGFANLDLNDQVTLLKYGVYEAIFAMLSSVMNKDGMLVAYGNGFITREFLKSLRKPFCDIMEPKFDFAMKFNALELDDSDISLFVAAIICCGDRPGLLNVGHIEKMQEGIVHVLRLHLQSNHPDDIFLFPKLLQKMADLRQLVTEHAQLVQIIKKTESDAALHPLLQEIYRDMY
Method in brief: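 CV-1 cells plated, grown overnight at 37 °C in 5% CO₂, then transfected with GAL4-fused human PPARα ligand binding domain, pFR-LUC and pRL-SV40 reporter DNAs by lipofection. After a further overnight incubation, cells were exposed to compound or vehicle overnight. Activity was read as dual-luciferase reporter signal.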

[13] = molecular target: T2, Peroxisome proliferator-activated receptor alpha (Mus musculus) (UniProt P23204); assay: Agonist activity at mouse PPAR alpha; format: functional
T2 sequence (whole entry): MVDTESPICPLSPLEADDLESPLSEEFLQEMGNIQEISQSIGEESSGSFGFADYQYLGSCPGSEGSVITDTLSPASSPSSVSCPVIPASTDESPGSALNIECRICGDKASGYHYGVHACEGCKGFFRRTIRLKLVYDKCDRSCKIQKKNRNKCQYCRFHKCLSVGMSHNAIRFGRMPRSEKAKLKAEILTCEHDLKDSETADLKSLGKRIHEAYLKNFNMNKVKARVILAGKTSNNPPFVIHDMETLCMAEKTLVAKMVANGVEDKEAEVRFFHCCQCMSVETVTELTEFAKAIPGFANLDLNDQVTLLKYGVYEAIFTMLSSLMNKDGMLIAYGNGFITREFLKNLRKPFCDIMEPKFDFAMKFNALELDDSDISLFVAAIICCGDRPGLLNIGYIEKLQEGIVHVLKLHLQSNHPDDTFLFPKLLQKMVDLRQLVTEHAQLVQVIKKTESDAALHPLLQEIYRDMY

[14] = tested on: PPAR alpha (Mesocricetus auratus); assay: Agonist activity at Syrian Golden hamster PPAR alpha
Syrian golden hamster [15] = assay: Reduction of VLDL level in fat fed hyperlipidemic Golden Syrian hamster at 100 mg/kg, po after 14 days; format: functional, organism-based; design: dose 100 mg/kg; conditions: Mesocricetus auratus; method in brief: as §3
Syrian golden hamster [16] = assay: Reduction of LDL level in fat fed hyperlipidemic Golden Syrian hamster at 100 mg/kg, po after 14 days; format: functional, organism-based; design: dose 100 mg/kg; conditions: Mesocricetus auratus; method in brief: as §3
Syrian golden hamster [17] = assay: Increase of HDL/LDL ratio in fat fed hyperlipidemic Golden Syrian hamster at 100 mg/kg, po after 14 days; format: functional, organism-based; design: dose 100 mg/kg; conditions: Mesocricetus auratus; method in brief: as §3
[18] = Aqueous solubility of the compound; format: physicochemical
[19] = molecular target: T3, Peroxisome proliferator-activated receptor alpha (Homo sapiens, UniProt Q07869); assay: Agonist activity at human PPAR alpha by FRET assay; format: functional
T3 sequence (Q07869 whole entry): T1 sequence (whole entry)
Method in brief: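 Human PPARα ligand binding domain (GST-tagged) association with biotin-labeled co-activator CBP; Eu-labeled anti-GST antibody and streptavidin-APC; incubated 2 h at rt in buffer with or without compound; fluorescence read at 615 or 655 nm emission, 340 nm excitation.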

[20] = molecular target: T4, Peroxisome proliferator-activated receptor delta (Homo sapiens, UniProt Q03181); assay: Agonist activity at human PPAR delta by FRET assay; format: functional
T4 sequence (Q03181 whole entry): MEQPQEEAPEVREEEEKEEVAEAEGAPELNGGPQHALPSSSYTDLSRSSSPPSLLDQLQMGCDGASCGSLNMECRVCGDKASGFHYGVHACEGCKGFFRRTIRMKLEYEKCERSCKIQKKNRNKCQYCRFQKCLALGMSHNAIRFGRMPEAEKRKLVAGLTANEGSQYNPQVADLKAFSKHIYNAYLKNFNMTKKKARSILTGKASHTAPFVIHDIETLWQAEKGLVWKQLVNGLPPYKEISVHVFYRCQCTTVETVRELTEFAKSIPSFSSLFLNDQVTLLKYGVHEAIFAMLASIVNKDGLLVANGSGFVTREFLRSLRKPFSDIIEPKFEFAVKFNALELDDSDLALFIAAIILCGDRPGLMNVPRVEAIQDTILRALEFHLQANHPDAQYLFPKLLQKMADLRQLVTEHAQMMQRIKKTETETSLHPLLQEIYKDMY

[21] = molecular target: T5, Peroxisome proliferator-activated receptor gamma (Mus musculus, UniProt P37238); assay: Agonist activity at PPAR gamma in mouse 3T3L1 cells assessed as increase in insulin receptor by IRBA; format: functional, cell-based, 3T3-L1
T5 sequence (P37238 whole entry): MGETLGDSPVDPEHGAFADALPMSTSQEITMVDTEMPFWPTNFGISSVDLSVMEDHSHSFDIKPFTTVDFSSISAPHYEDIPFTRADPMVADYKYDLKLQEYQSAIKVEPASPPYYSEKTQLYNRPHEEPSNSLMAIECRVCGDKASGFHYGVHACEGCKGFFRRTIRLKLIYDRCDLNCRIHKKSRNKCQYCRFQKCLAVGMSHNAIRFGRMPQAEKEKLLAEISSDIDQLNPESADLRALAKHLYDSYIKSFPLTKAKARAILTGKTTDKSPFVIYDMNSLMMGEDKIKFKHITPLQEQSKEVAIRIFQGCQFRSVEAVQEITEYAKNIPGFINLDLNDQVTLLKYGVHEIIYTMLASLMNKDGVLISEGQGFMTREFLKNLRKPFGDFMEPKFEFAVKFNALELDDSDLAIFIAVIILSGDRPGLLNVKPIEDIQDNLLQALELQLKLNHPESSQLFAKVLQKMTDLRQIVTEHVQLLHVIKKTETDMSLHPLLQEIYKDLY

CCCc1cc(C2=NC3OCCCC3S2)ccc1OCCCOc1ccc2c(c1)CC[C@H]2CC(=O)O (some centres not stated)
Activity (Mus musculus [1]): Dose-dependent effect | Activity (Mus musculus [2]): Dose-dependent effect | Activity (Mus musculus [3]): Active | Activity (Rattus norvegicus [4]): Active | Activity (Rattus norvegicus [5]): Active | Activity (Syrian golden hamster [6]): Active | Activity (Syrian golden hamster [7]): Active | Activity (Syrian golden hamster [8]): Active | Activity (Mus musculus [9]): Dose-dependent effect | Activity (Mus musculus [10]): Dose-dependent effect | Activity (Mus musculus [11]): Dose-dependent effect | EC50 (Estrogen receptor): > 10000 nM | Activity [12]: 88% | Activity [13]: 25% | Activity [14]: 100%

CC(C)OC(=O)C(C)(C)Oc1ccc(C(=O)c2ccc(Cl)cc2)cc1
Activity (Syrian golden hamster [15]): Active | Activity (Syrian golden hamster [16]): Active | Activity (Syrian golden hamster [17]): Active

CCCc1c(OCCCOc2ccc3c(c2)CC[C@H]3CC(=O)O)ccc2c(C(F)(F)F)noc12
solubility [18]: < 1 µM | EC50 [19]: 192 nM | EC50 [20]: 6 nM | EC50 [21]: 42 nM
